Key:
MCF7 [1] = assay: Cytotoxicity against human MCF7 cells assessed as reduction in cell growth incubated for 72 hrs by MTT assay; format: functional, cell-based; conditions: MCF7, 72 h
How it was run: (§1)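 Cells grown in DMEM with 10% FBS and penicillin-streptomycin at 37 °C, 5% CO2, seeded at 3000 cells/well and attached overnight. Screening series given at 1, 3, 10, 100 μM; follow-up agent at 100 nM–3 μM; both 72 h, with 0.1% DMSO vehicle. MTT (5 mg/mL stock) added for 3 h at 37 °C, formazan dissolved in DMSO, absorbance read at 570 nm. Viability expressed as % of DMSO-treated wells from replicates.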

A-375 [2] = assay: Cytotoxicity against human A375 cells assessed as reduction in cell growth at 1 uM incubated for 72 hrs by MTT assay relative to control; format: functional; conditions: A-375, 72 h, read-out: GI; how it was run: as §1
MCF7 [3] = assay: Cytotoxicity against human MCF7 cells assessed as reduction in cell growth at 100 uM incubated for 72 hrs by MTT assay relative to control; format: functional; conditions: MCF7, 72 h, read-out: GI; how it was run: as §1
A-431 [4] = assay: Cytotoxicity against human A431 cells assessed as reduction in cell growth incubated for 72 hrs by MTT assay; format: functional, cell-based; conditions: A-431, 72 h; how it was run: as §1
A-431 [5] = assay: Cytotoxicity against human A431 cells assessed as reduction in cell growth at 100 uM incubated for 72 hrs by MTT assay relative to control; format: functional; conditions: A-431, 72 h, read-out: GI; how it was run: as §1
HeLa [6] = assay: Cytotoxicity against human HeLa cells assessed as reduction in cell growth incubated for 72 hrs by MTT assay; format: functional, cell-based; how it was run: as §1
MCF7 [7] = assay: Cytotoxicity against human MCF7 cells assessed as reduction in cell growth at 3 uM incubated for 72 hrs by MTT assay relative to control; format: functional; conditions: MCF7, 72 h, read-out: GI; how it was run: as §1
A-431 [8] = assay: Cytotoxicity against human A431 cells assessed as reduction in cell growth at 10 uM incubated for 72 hrs by MTT assay relative to control; format: functional; conditions: A-431, 72 h, read-out: GI; how it was run: as §1
HeLa [9] = assay: Cytotoxicity against human HeLa cells assessed as reduction in cell growth at 10 uM incubated for 72 hrs by MTT assay relative to control; format: functional; conditions: read-out: GI; how it was run: as §1
A-431 [10] = assay: Cytotoxicity against human A431 cells assessed as reduction in cell growth at 3 uM incubated for 72 hrs by MTT assay relative to control; format: functional; conditions: A-431, 72 h, read-out: GI; how it was run: as §1
A-431 [11] = assay: Cytotoxicity against human A431 cells assessed as reduction in cell growth at 30 uM incubated for 72 hrs by MTT assay relative to control; format: functional; conditions: A-431, 72 h, read-out: GI
A-375 [12] = assay: Cytotoxicity against human A375 cells assessed as reduction in cell growth incubated for 72 hrs by MTT assay; format: functional, cell-based; conditions: A-375, 72 h; how it was run: as §1
MCF7 [13] = assay: Cytotoxicity against human MCF7 cells assessed as reduction in cell growth at 30 uM incubated for 72 hrs by MTT assay relative to control; format: functional; conditions: MCF7, 72 h, read-out: GI
A-375 [14] = assay: Cytotoxicity against human A375 cells assessed as reduction in cell growth at 3 uM incubated for 72 hrs by MTT assay relative to control; format: functional; conditions: A-375, 72 h, read-out: GI; how it was run: as §1
HeLa [15] = assay: Cytotoxicity against human HeLa cells assessed as reduction in cell growth at 3 uM incubated for 72 hrs by MTT assay relative to control; format: functional; conditions: read-out: GI; how it was run: as §1
MCF7 [16] = assay: Cytotoxicity against human MCF7 cells assessed as reduction in cell growth at 1 uM incubated for 72 hrs by MTT assay relative to control; format: functional; conditions: MCF7, 72 h, read-out: GI; how it was run: as §1
HeLa [17] = assay: Cytotoxicity against human HeLa cells assessed as reduction in cell growth at 1 uM incubated for 72 hrs by MTT assay relative to control; format: functional; conditions: read-out: GI; how it was run: as §1
MCF7 [18] = assay: Cytotoxicity against human MCF7 cells assessed as reduction in cell growth at 10 uM incubated for 72 hrs by MTT assay relative to control; format: functional; conditions: MCF7, 72 h, read-out: GI; how it was run: as §1
A-375 [19] = assay: Cytotoxicity against human A375 cells assessed as reduction in cell growth at 100 uM incubated for 72 hrs by MTT assay relative to control; format: functional; conditions: A-375, 72 h, read-out: GI; how it was run: as §1
A-375 [20] = assay: Cytotoxicity against human A375 cells assessed as reduction in cell growth at 30 uM incubated for 72 hrs by MTT assay relative to control; format: functional; conditions: A-375, 72 h, read-out: GI
HeLa [21] = assay: Cytotoxicity against human HeLa cells assessed as reduction in cell growth at 30 uM incubated for 72 hrs by MTT assay relative to control; format: functional; conditions: read-out: GI
HeLa [22] = assay: Cytotoxicity against human HeLa cells assessed as reduction in cell growth at 100 uM incubated for 72 hrs by MTT assay relative to control; format: functional; conditions: read-out: GI; how it was run: as §1
A-375 [23] = assay: Cytotoxicity against human A375 cells assessed as reduction in cell growth at 10 uM incubated for 72 hrs by MTT assay relative to control; format: functional; conditions: A-375, 72 h, read-out: GI; how it was run: as §1
A-431 [24] = assay: Cytotoxicity against human A431 cells assessed as reduction in cell growth at 1 uM incubated for 72 hrs by MTT assay relative to control; format: functional; conditions: A-431, 72 h, read-out: GI; how it was run: as §1

SMILES | IC50 (MCF7 [1]) [µM] | inhibition of growth at 1 µM (A-375 [2]) [%] | inhibition of growth at 100 µM (MCF7 [3]) [%] | IC50 (A-431 [4]) [µM] | inhibition of growth at 100 µM (A-431 [5]) [%] | IC50 (HeLa [6]) [µM] | inhibition of growth at 3 µM (MCF7 [7]) [%] | inhibition of growth at 10 µM (A-431 [8]) [%] | inhibition of growth at 10 µM (HeLa [9]) [%] | inhibition of growth at 3 µM (A-431 [10]) [%] | inhibition of growth at 30 µM (A-431 [11]) [%] | IC50 (A-375 [12]) [µM] | inhibition of growth at 30 µM (MCF7 [13]) [%] | inhibition of growth at 3 µM (A-375 [14]) [%] | inhibition of growth at 3 µM (HeLa [15]) [%] | inhibition of growth at 1 µM (MCF7 [16]) [%] | inhibition of growth at 1 µM (HeLa [17]) [%] | inhibition of growth at 10 µM (MCF7 [18]) [%] | inhibition of growth at 100 µM (A-375 [19]) [%] | inhibition of growth at 30 µM (A-375 [20]) [%] | other results
N/C(=N\NC(=S)N1CCCCCC1)c1ccc(F)cn1 | 21.1 | 51.8 | 79 | 1 | 83.5 | 0.9 | 24.3 | 64.4 | 83.2 | 62.4 | 81.3 | 0.96 | 68.2 | 66.6 | 65.1 | 16.8 | 50 | 26.8 | 85.7 | 80 | inhibition of growth at 30 µM (HeLa [21]): 84.5%; inhibition of growth at 100 µM (HeLa [22]): 85.6%; inhibition of growth at 10 µM (A-375 [23]): 72.2%; inhibition of growth at 1 µM (A-431 [24]): 50.3%
N/C(=N\NC(=S)N1CCN(c2ccccn2)CC1)c1ccccn1 | 13.7 | 70 | 68.3 | 4.3 | 91.9 | 8.6 | 37.2 | 69 | 56.1 | 45.8 | 74.9 | 0.7 | 65.3 | 73.7 | 24.4 | 36 | 16.7 | 46.4 | 86.8 | 81 | inhibition of growth at 30 µM (HeLa [21]): 78.9%; inhibition of growth at 100 µM (HeLa [22]): 85.6%; inhibition of growth at 10 µM (A-375 [23]): 74.4%; inhibition of growth at 1 µM (A-431 [24]): 11.6%
Cc1ccnc(/C(N)=N/NC(=S)N2CCSCC2)c1 | 6.9 | 47.7 | 76.8 | 7.2 | 79.6 | 15.5 | 33.8 | 60 | 39.2 | 34.7 | 75.3 | 1.2 | 74.2 | 67.2 | 40.4 | 3.89 | 41.1 | 62.5 | 89.9 | 84.9 | inhibition of growth at 30 µM (HeLa [21]): 78.3%; inhibition of growth at 100 µM (HeLa [22]): 91.6%; inhibition of growth at 10 µM (A-375 [23]): 74.5%; inhibition of growth at 1 µM (A-431 [24]): 34.6%
Cc1ccnc(/C(N)=N/NC(=S)N2CCCCCC2)c1 | 6.9 | 61.9 | 65.4 | 8 | 71 | 7 | 36.3 | 55.5 | 55.8 | 36.1 | 63.4 | 0.8 | 75.9 | 70 | 41.9 | 18.2 | 43.2 | 60.3 | 77 | 76.5 | inhibition of growth at 30 µM (HeLa [21]): 69.9%; inhibition of growth at 100 µM (HeLa [22]): 91.6%; inhibition of growth at 10 µM (A-375 [23]): 70.6%; inhibition of growth at 1 µM (A-431 [24]): 36.3%
Cc1cccc(/C(N)=N/NC(=S)N2CCOCC2)n1 | 21.5 | 30.2 | 74.7 | 4.3 | 84.8 | 2.2 | 21.6 | 68.1 | 85.4 | 45.8 | 80 | 14 | 57.8 | 34.7 | 65.7 | 11.7 | 25.7 | 39.1 | 83.8 | 74.3 | inhibition of growth at 30 µM (HeLa [21]): 86.9%; inhibition of growth at 100 µM (HeLa [22]): 82.4%; inhibition of growth at 10 µM (A-375 [23]): 43.6%; inhibition of growth at 1 µM (A-431 [24]): 47.2%

Reference: ChEMBL document CHEMBL4387724, “2-Pyridineformamide N(4)-ring incorporated thiosemicarbazones inhibit MCF-7 cells by inhibiting JNK pathway” (Bioorg Med Chem Lett, 2019)
